# Screening data as filed in PubChem.
# V1aR counter: activates human V1a receptor in oxytocin agonist counter-screen; 320,000 compounds, 0.25% hits; P37288; activation, % at 3 µM; AID 2797; CHO-V1R cells, Fluo-8 calcium fluorescence, agonist mode; 0% DMSO, 100% 3 nM vasopressin;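 active means activation above the mean activation of all tested compounds plus 3 SD, per screening run, cut at about 20% in these data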;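 further: signal is peak over basal fluorescence ratio across a 100 second FLIPR read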
# Target sequence (P37288 whole entry, looked up): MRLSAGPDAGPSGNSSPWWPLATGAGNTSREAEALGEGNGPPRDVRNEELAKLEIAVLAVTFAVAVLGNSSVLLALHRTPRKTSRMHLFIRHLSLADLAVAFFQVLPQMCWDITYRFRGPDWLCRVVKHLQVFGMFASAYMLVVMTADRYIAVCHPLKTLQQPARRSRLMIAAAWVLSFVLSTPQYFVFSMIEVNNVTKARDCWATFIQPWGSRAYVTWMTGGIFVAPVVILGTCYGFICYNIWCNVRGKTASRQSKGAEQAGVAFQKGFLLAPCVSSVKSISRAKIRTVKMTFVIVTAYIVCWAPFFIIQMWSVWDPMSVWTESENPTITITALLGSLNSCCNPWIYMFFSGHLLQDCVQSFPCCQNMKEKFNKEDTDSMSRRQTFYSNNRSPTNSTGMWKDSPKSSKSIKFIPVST
# OXTR potentiator: human OXTR potentiation. P30559. CHO-OTR cells, Fluo-8 calcium fluorescence, potentiator mode; 0% = oxytocin EC15, 100% = EC100. activation, % at 3 µM. 320,000 compounds, 0.061% hits. AID 2445;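 active means activation above that plate's cutoff, the mean activation of tested compounds plus 3 SD, cut at about 6.6% in these data, passing the limit was not always enough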;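 further: 100% uses oxytocin at 75 nM as the full agonist control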
#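 Material: CHO-OTR cells, human receptor; compound dosing: single dose, 3.0 µM nominal final compound concentration; schedule: 6 min compound pre-incubation at room temperature, 100 s kinetic read; measured by: kinetic Fluo-8 calcium fluorescence; read-out basis: % activation vs EC15 and EC100 oxytocin; controls: EC15 oxytocin alone as 0%, 75 nM oxytocin as 100%; replicates: singlicate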
# OXTR ag: human OXTR agonism | activation, % at 3 µM | CHO-OTR cells, Fluo-8 calcium fluorescence; normalized: DMSO 0%, oxytocin 100% | 320,000 compounds, 0.32% hits | P30559;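 active means activation above the mean of all tested compounds plus 3 SD, cutoff set per screening run, cut at about 20% in these data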;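 further: peak over basal fluorescence ratio from a 100 s FLIPR kinetic read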
# TAAR1 antagonist: human TAAR1 antagonism | CHO RD-HGA16 TAAR1, Fluo-8 calcium fluorescence, antagonist | AID 624466 | Q96RJ0 | 360,000 compounds, 1.5% hits | inhibition, % at 3 µM;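 active means inhibition above a per-plate cutoff, the mean inhibition of test compounds on that plate plus 3 SD, cut at about 49% in these data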;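 further: 0% = DMSO plus EC80 beta-PEA response and 100% = DMSO alone without agonist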
# Target sequence (Q96RJ0 whole entry, looked up): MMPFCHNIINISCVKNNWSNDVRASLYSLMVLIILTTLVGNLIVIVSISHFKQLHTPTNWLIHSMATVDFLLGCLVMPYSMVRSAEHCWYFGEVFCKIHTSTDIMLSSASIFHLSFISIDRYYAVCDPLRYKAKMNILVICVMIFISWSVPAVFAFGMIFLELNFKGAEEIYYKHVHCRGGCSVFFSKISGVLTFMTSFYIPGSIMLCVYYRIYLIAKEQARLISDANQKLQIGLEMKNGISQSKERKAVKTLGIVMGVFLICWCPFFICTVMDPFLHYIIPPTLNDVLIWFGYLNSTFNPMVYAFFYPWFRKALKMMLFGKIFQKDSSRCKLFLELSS
#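 Test system: RD-HGA16 CHO cells with stable hTAAR1 and Gα16 / Probe or stimulus: EC80 β-phenethylamine stimulus / Times: seeding 17-24 h prior, 75-min 37 °C, 30-min RT dye loading / Detection: Fluo-8 calcium-sensitive fluorescence / Read-out basis: % inhibition scaled between DMSO and EC80 PEA controls / Repeats: singlicate, one well per test compound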
# TAAR1 agonist: agonists of human TAAR1; CHO RD-HGA16 TAAR1, Fluo-8 calcium fluorescence; vehicle wells 0%, saturating PEA agonist 100%; AID 624467; activation, % at 3 µM; 360,000 compounds, 0.99% hits; Q96RJ0;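 active means activation above the mean activation of all test compounds in the run plus 3 SD, cut at about 38% in these data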
#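 Test system: RD-HGA16 (CHO) cells co-expressing Gα16 and hTAAR1 / Benchmarks: DMSO vehicle as 0%, PEA at EC100 as 100% / Repeats: no replicates (n 1) / Measure: % activation from peak over basal fluorescence ratio, DMSO-to-PEA scaled / Timing: 17-24 h plating, Fluo-8 75 min 37 °C, 30 min RT / Technique: kinetic Fluo-8 calcium fluorescence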
# OXTR ag confirm: human OXTR agonism, confirmation; 390 compounds, 20% hits; AID 434963; shares compounds with OXTR ag; activation, % at 3 µM; CHO-OTR cells, Fluo-8 calcium fluorescence, agonist;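 active means mean activation above about 20% derived from the earlier single-dose screen, limit read from the data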;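 further: peak over minimum fluorescence ratio per well during a 100 second FLIPR read; 0% = DMSO alone and 100% = oxytocin high control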
# V1R ag counter 3x: counter-screen for oxytocin receptor agonists: V1a receptor agonists; 390 compounds, 10% hits; activation, % at 3 µM; AID 434991; shares compounds with OXTR ag; CHO-V1R cells, Fluo-8 calcium fluorescence, agonist;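 active means mean activation over triplicate exceeds the hit threshold set in the earlier primary screen, cut at about 20% in these data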;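 further: peak over basal fluorescence ratio within a 100 second read; 0% = DMSO alone and 100% = 3 nM vasopressin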
# TAAR1 ag confirm: human TAAR1 agonism, confirmed; 2,400 compounds, 82% hits; CHO RD-HGA16 TAAR1, Fluo-8 calcium fluorescence; scaled: DMSO 0%, maximal phenethylamine 100%; activation, % at 3 µM; shares compounds with TAAR1 agonist; AID 651783;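 active means activation above a cutoff set at the run's mean compound activation plus 3 SD, cut at about 39% in these data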
# Ga16 nonsel ag: nonselective agonism, TAAR1 counter-screen; shares compounds with TAAR1 agonist; CHO-Ga16 parental, Fluo-8 calcium fluorescence; normalized to maximal ATP response, DMSO zero; activation, % at 3 µM; 2,400 compounds, 50% hits;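 active means activation above the run cutoff, the mean activation over all tested wells plus 3 SD, cut at about 12% in these data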;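 further: 0% = DMSO wells and 100% = maximal ATP response on the peak over basal ratio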
# TAAR1 desensitize: human TAAR1 agonist that also desensitizes the receptor; shares compounds with TAAR1 agonist; CHO RD-HGA16 hTAAR1, Fluo-8 calcium, beta-PEA response inhibition; inhibition, % at 3 µM; 2,400 compounds, 46% hits; AID 651951;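 active means inhibition above the run cutoff, the mean inhibition of all test compounds plus 3 SD, cut at about 49% in these data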;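 further: beta-PEA stimulus applied at its EC80; loss of beta-PEA calcium signal after compound pretreatment read as receptor desensitization; 0% = DMSO with beta-PEA at EC80 and 100% = DMSO alone without agonist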
# Ga16 antag count: nonselective Ga16 antagonism, counter-screen; shares compounds with TAAR1 agonist; CHO-Ga16 ATP-induced calcium, Fluo-8 fluorescence; inhibition, % at 3 µM; 2,400 compounds, 39% hits;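 active means inhibition above the plate's mean compound inhibition plus 3 SD, computed per plate, cut at about 22% in these data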;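 further: 0% = EC80 ATP with DMSO and 100% = DMSO wells without ATP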
# The depositor's hits bear a star; . = no result shown; ! = not confirmed by another sample. The list is not random: actives were taken first. Their share in the collection is about 2.3%.
SMILES,V1aR counter,OXTR potentiator,OXTR ag,TAAR1 antagonist,TAAR1 agonist,OXTR ag confirm,V1R ag counter 3x,TAAR1 ag confirm,Ga16 nonsel ag,TAAR1 desensitize,Ga16 antag count
COc1ccc(CC(C#N)(CO)c2nc3ccccc3[nH]2)cc1 (centres undefined),1,-6,0,-17,4,.,.,.,.,.,.
COCCOc1ccc(C(F)(F)F)cc1NC(=O)c1ccc(F)cc1,0,-8,-2,4,24,.,.,.,.,.,.
Cc1ccc(C(C)NC(=O)/C(C#N)=C\c2c(C)[nH]c3ccccc23)cc1 (centres undefined),18,-10,27*,44,63*,14,9,59*,33*,48,39*
O=C(NCCCN1CCOCC1)c1ccccc1N1C(=O)[C@@H]2Cc3c([nH]c4ccccc34)C(c3ccccc3)N2C1=O (some centres undefined),.,.,.,-5,3,.,.,.,.,.,.
Cn1c(NC(=O)c2ccc(S(=O)(=O)N3CCCCC3)cc2)cc(=O)n(C)c1=O,4,0,2,-8,2,.,.,.,.,.,.
O=C(N[C@@H](Cc1cccnc1)C(=O)N1CCC[C@H]1C(=O)NCc1ccccc1)c1ccc(Cl)cc1Cl,.,.,.,-26,2,.,.,.,.,.,.
O=[N+]([O-])c1cccc(/C=N/Nc2nc(NCc3ccccc3)nc(N3CCOCC3)n2)c1O,17,-31,24*,27,67*,19,17,115*,112*,93*,85*
CC(SCc1ccccc1)C(=O)Nc1ccccc1 (centres undefined),0,-2,-1,3,0,.,.,.,.,.,.
O=C(NCCCl)c1ccc(OCc2ccccc2)cc1Cl,10,-10,22*,-3,48*,0,0,68*,17*,56*,19
CCOc1ccc(NC(=O)CN(C)C(=O)C2CCN(c3ncnc4sc(C)c(C)c34)CC2)cc1OCC,-1,-11,-1,4,0,.,.,.,.,.,.
CCCCOc1ccc(CSCCN)cc1Cl,13,-13,21*,-1,77*,7,2,64*,10,31,11
NC(=O)c1cc(S(=O)(=O)NCc2ccc(F)cc2)cs1,1,-6,20*,-15,2,0,0,.,.,.,.
Cc1cc(C)nc(/N=C(\N)Nc2ccc(-c3ccccc3)cc2)n1,16,-17,23*,64*,58*,14,18,.,.,.,.
CC(C)c1onc(C(=O)NCCc2ccccc2)c1[N+](=O)[O-],0,-4,-1,.,.,.,.,.,1,.,6
Cc1nn(-c2ccccc2)c(N2CCCC2)c1/C=N/NC(=O)c1ccccc1O,1,-9,-2,19,8,.,.,.,.,.,.
CC(Oc1ccc(Cl)cc1)C(=O)NNC(=S)NC(=O)c1ccco1 (centres undefined),11,-13,26*,49*,116*,38*,42*,79*,61*,37,40*
O=c1oc2cc(O)ccc2cc1-c1nc2c(s1)CCc1ccccc1-2,14,-5,26*,47,59*,160*,181*,176*,164*,84*,84*
C1CCC(C(CC2CCCCN2)C2CCCCC2)CC1 (centres undefined),10,-4,21*!,32,40*,5,3,58*,35*,24,21*
CC1(c2ccc(OC(F)F)cc2)NC(=O)N(CC(=O)Nc2ccc(F)cc2)C1=O (centres undefined),15,-15,27*,33,78*,19,14,107*,47*,78*,46*
CC(C)C[C@H](NC(=O)NC(C)C)C(=O)O,0,1,0,14,16,.,.,.,.,.,.
COc1ccc(OCC(=O)NNC(=S)NC(=O)C2CC2)cc1,.,.,.,-5,2,.,.,.,.,.,.
CC(C)c1nc2c(c(=O)c3ccccc3n2C)c(=O)n1CCc1ccccc1,18,-14,28*,23,76*,15,13,43*,37*,28,20
O=C(NNC(=S)NC(=O)c1ccccc1)c1cccc([N+](=O)[O-])c1,14,-13,29*,29,96*,16,21*,84*,65*,28,20
COc1cccc(C(=O)Nc2ccc(NC(=O)Cc3ccccc3)cc2)c1,2,-5,24*,42,82*,0,0,102*,23*,67*,14
Oc1ccc(Cl)cc1CNCc1ccc(F)cc1,9,-16,28*,29,66*,28*,19,65*,30*,22,11
SMILES,V1aR counter,OXTR potentiator,OXTR ag,TAAR1 antagonist,TAAR1 agonist,OXTR ag confirm,V1R ag counter 3x,TAAR1 ag confirm,Ga16 nonsel ag,TAAR1 desensitize,Ga16 antag count
CN(C)CCCOc1ccc(C(C)(C)c2ccccc2)cc1,10,-13,20*,0,75*,7,1,45*,8,9,12
Cc1ccc(-c2nn(-c3ccccc3)cc2C2CC(c3cccs3)=NN2C(=O)CCCC(=O)O)cc1 (centres undefined),19,-12,23*,20,13,7,2,.,.,.,.
N#CCCn1nnc(-c2ccccc2F)n1,1,-16,0,-4,1,.,.,.,.,.,.
CCCOC(c1ccccc1)(c1ccccc1)C(Oc1nc(C)cc(C)n1)C(=O)O (centres undefined),-1,-4,-1,-11,30,.,.,.,.,.,.
COCCCNC(=O)c1oc2ccc(S(=O)(=O)N3CCOCC3)cc2c1C,0,0,0,6,7,.,.,.,.,.,.
CCc1nc2c(OCc3ccccc3C(=O)OC)cccn2c1N(C)C(=O)c1cccc(OC)c1,.,.,.,5,1,.,.,.,.,.,.
CC(=O)Nc1cccc(-c2cccc3nccn23)c1,.,.,.,-3,3,.,.,.,.,.,.
Nc1nc(N)c2cc(Sc3ccc4ccccc4c3)ccc2n1,13,-11,27*,15,63*,1,1,82*,44*,57*,46*
